Data published in the RNAGym collection of RNA variant scans (doi:10.1101/gad.245936.114).
Variants at the floor of the assay were thinned out.

B1: tRNA (parent)
chain: CUCUCGGUAGCCAAGUUGGUUUAAGGCGCAAGACUUUAAUUUAUCACUACGAAAUCUUGAGAUCGGGCGUUCGACUCGCCCCCGGGAGAUUUUUUCCUCGAGCAA

Variants of: B1
Assay: nonsense suppression (GFP-seq) (ratio to wild type); higher = more function; SUP4oc tRNA, yeast GFP reporter sort-seq
In short: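 Each variant's nonsense suppression (GFPSEQ) is a cell-share-weighted bin median GFP/RFP relative to the unmutated parent tRNA. Yeast with genome-integrated tRNA variants from a ~3% random-mutation library, a galactose-driven GFP ochre reporter and RFP were grown in raffinose/galactose medium with 80 mg/L adenine, then sorted into GFP/RFP bins for Illumina sequencing. Variants needed ≥100 reads and ≥30 cells.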
With CUCUCGGUAGCCAAGUUGGUUUAAACCGCAAGACUUUAAUUUAUCACUACGAAAUCUUGAGAUCGGGCGUUCGACUCGCCCCCGGGAGAUUUUUUCCUCGAGCAA [G25A G26C] the nonsense suppression was at most 0.026.
Variant CUCUCGGUAGCCAAGUUGGUUUAUGGCGCAAGACUUUAAUUUAUCACUACGAAAUCUUGAAAUCGGGCGUUCGACUCGCCCCCGGGAGAUUUUUUCCUCGAGCAA [A24U G61A] has a nonsense suppression of 0.124.
For CUCUCGGUAGCCAAGUUGGUUUAUGGCGCAAGACUUUAAUUUAUCACUACGAAAUCUUGACAUCGGGCGUUCGACUCGCCCCCGGGAGAUUUUUUCCUCGAGCAA [A24U G61C], the nonsense suppression was at most 0.026.
Work on CUCUCGGUAGCCAAGUUGGUUUAUGGCGCAAGACAUUAAUUUAUCACUACGAAAUCUUGAGAUCGGGCGUUCGACUCGCCCCCGGGAGAUUUUUUCCUCGAGCAA [A24U U35A] yielded a nonsense suppression of at most 0.026.
In the case of CUCUCGGUAGCCAAGUUGGUUUAUGGCGCAAGACUUUAAUUUAUCACUACGAAAUCUUGAGAUCGGGCGUUCGACUCGCCCUCGGGAGAUUUUUUCCUCGAGCAA [A24U C82U], the nonsense suppression is reported as 0.0571.
In the case of CUCUCGGUAGCCAAGUUGGUUUAUGGCGCAAGACUUUAAUUUAUCACUACGAAAUCUUGAGAUCGGGCGUUCGAUUCGCCUCCGGGAGAUUUUUUCCUCGAGCAA [A24U C75U C81U], the nonsense suppression is reported as at most 0.026.
CUCUCGGUAGCCAAGUUGGUUUAUGGCGCAAGACUUUAAUUUAUCACUACGAAAUCUUGAGAACGGGCGUUCGACUCGCCCCCGGGAGAUUUUUUCCUCGAGCAA [A24U U63A] showed a nonsense suppression of 0.119.
For CUCUCGGUAGCCAAGUUGGUUUAUGGCGCAAGACUUUAAUUUAUCACUACGAAAUCUUGAGACCGGGCGUUCGACUCGCCCCCGGGAGAUUUUUUCCUCGAGCAA [A24U U63C], the nonsense suppression was 0.0344.
With CUCUCGGUAGCCAAGUUGGUUUAUGGCGCAAGACGUUAAUUUAUCACUACGAAAUCUUGAGAUCGGGCGUUCGACUCGCCCCCGGGAGGUUUUUUCCUCGAGCAA [A24U U35G A89G] the nonsense suppression was at most 0.026.
For CUCUCGGUAGCCAAGUUGGUUUAUGGCGCAAGACUUUAAUUUAUCACUACGAAAUCUUGAGAUCGGGCGUUCGACUCGCUCCCGGGAGAUUUUUUCCUCGAGCAA [A24U C80U], the nonsense suppression was 0.192.
CUCUCGGUAGCCAAGUUGGUUUAAAUCGCAAGACUUUAAUUUAUCACUACGAAAUGUUGAGAUCGGGCGUUCGACUCGCCCCCGGGAGAUUUUUUCCUCGAGCAA [G25A G26U C56G] showed a nonsense suppression of 0.0585.
With CUCUCGGUAGCCAAGUUGGUUUAUGGCGCAAGACUUUAAUUUAUCACUACGAAAUCUUGAGAUCGGGCGUUCGACUCGCCCCCGAGGGAUUUUUUCCUCGAGCAA [A24U G85A A87G] the nonsense suppression was 0.215.
Work on CUCUCGGUAGCCAAGUUGGUUUAAAGCGCCAGACUUUAAUUUAUCACUACGAAAUCUUGAGAUCGGGCGUUCGACUCGCCCCCGGGAGAUUUUUUCCUCGAGCAA [G25A A30C] yielded a nonsense suppression of at most 0.026.
In the case of CUCUCGGUAGCCAAGUUGGUUUAAAGCGCAAGACUUUAAUUUAUCACUACGAAAUCUUGAGAUCGGGCGUUCGAGUCACCCCCGGGAGAUUUUUUCCUCGAGCAA [G25A C75G G78A], the nonsense suppression is reported as at most 0.026.
Variant CUCUCGGUAGCCAAGUUGGUUUAUGGCGCAAGACUUUAAUUUAUCACUACGAAAUCUCGAGAUCGGGCGUUCGACUCGCCCCCGAGAGAUUUUUUCCUCGAGCAA [A24U U58C G85A] has a nonsense suppression of at most 0.026.
CUCUCGGUAGCCAAGUUGGUUUAUGGCGCAAGACUUUAAUUUAUCACUACGAAACCUUGAGAUCGGGCGUUCGACUCGCCCCCGGGAGAUUUUUUCCUCGAGCAA [A24U U55C] gave a nonsense suppression of 0.104.
In the case of CUCUCGGUAGCCAAGUUGGUUUAUGGCGCAAGACUUUAAUUUAUCACUACGAAAUCUUGAGAUCGGGCGUUCGACUCUCCCCCGGGAGAUUUUUUCCUCGAGCAA [A24U G78U], the nonsense suppression is reported as 0.0565.
In the case of CUCUCGGUAGCCAAGUUGGUUUAUGGCGCAAGACUUUAAUUUAUCACUACGAAAUCUUGAGAUCGGGCGUUCGACCCGCCCCCGGGAGAUUUUUUCCUCGAGCAA [A24U U76C], the nonsense suppression is reported as 0.131.
In the case of CUCUCGGUAGCCAAGUUGGUUUAAAGCGCAAUACUUUAAUUUAUCACUACGAAAUCUUGAGAUCGGGCGUUCGACUCGCCCCCGGGAGAUUUUUUCCUCGAGCAA [G25A G32U], the nonsense suppression is reported as at most 0.026.
For CUCUCGGUAGCCAAGUUGGUUUAAAGCGAAAGACUUUAAUUUAUCACUACGAAAUCUUGAGAUCGGGCGUUCGACUCGCCCCCCGGAGAUUUUUUCCUCGAGCAA [G25A C29A G84C], the nonsense suppression was 0.027.
Work on CUCUCGGUAGCCAAGUUGGUUUAUGGCGCAAGACUUUAAUUUAUCACUACGAAAUCUUGAGAUCGGGCGUUCGACUCGCCCCCCGGAGAUUUUUUCCUCGAGCAA [A24U G84C] yielded a nonsense suppression of 0.107.
For CUCUCGGUAGCCAAGUUGGUUUAUGGCGCAAGACUUUAAUUUAUCACUACGAAAUCUUGAGAUCGGGCGUUCGACUCGCCCCCAGGAGAUUUUUUCCUCGAGCAA [A24U G84A], the nonsense suppression was 0.0448.
Variant CUCUCGGUAGCCAAGUUGGUUUAUGGCGCAAGACUUUAAUUUAUCACUACGAAAUCUUGAGAUCGGGCGUUGGACUCGCCCCCGGGAGAUUUUUUCCUCGAGCAA [A24U C72G] has a nonsense suppression of 0.03.
CUCUCGGUAGCCAAGUUGGUUUAUGGCGCAAGACUUUAAUUUAUCACUACGAAAUCUUGAGAUCGGGCGUUCGACUCGCCCCCGCGAGAUUUUUUCCUCGAGCAA [A24U G85C] gave a nonsense suppression of at most 0.026.
Variant CUCUCGGUAGCCAAGUUGGUUUAUGGCGCAAGACUUUAAUUUAUCACUACGAAAUCUUGAGAUCGGGCGUUCGACUCGCCCCCGUGAGAUUUUUUCCUCGAGCAA [A24U G85U] has a nonsense suppression of 0.0597.
Work on CUCUCGGUAGCCAAGUUGGUUUAUGGCGCAAGACUUUAAUUUAUCACUACGAAAUCUUGAGAUCGGGCGUUCGACUCGCCCCCGAGAGAUUUUUUCCUCGAGCAA [A24U G85A] yielded a nonsense suppression of 0.327.
CUCUCGGUAGCCAAGUUGGUUUAAAGCGCAAGACUUUAAUUUAUCACUACGAAAUGUUGAGAUCGGGCGUUCGACUCGUCCCCGGGAGAUUUUUUCCUCGAGCAA [G25A C56G C79U] showed a nonsense suppression of at most 0.026.
